The species entered for data set [1] is Homo sapiens. In words: Selectivity for human recombinant adenosine A2B receptor over human recombinant adenosine A1 receptor.
A further data set has as its target T1, Adenosine receptor A2b (Homo sapiens, UniProt P29275).
T1 sequence (P29275 whole entry): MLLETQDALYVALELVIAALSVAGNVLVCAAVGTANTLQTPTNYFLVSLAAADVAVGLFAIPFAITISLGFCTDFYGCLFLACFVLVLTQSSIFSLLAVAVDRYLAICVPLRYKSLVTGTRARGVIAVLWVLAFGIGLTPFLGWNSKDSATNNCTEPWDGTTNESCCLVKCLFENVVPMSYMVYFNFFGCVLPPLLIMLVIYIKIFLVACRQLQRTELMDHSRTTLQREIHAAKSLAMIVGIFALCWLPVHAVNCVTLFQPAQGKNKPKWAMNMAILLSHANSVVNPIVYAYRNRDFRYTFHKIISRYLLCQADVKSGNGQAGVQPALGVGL
In words: Displacement of [3H]ZM-241385 from human recombinant adenosine A2B receptor expressed in HEK293 cells. Type of data set: cell-based. In short, it runs like this:
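Membranes from HEK293 cells stably expressing human A2B receptor; competition with 10 nM radioligand, 50 µg membrane protein, in 50 mM Tris/1 mM EDTA with 1 U/mL adenosine deaminase, 25 °C for 90 min with gentle agitation; filtration, four ice-cold Tris/MgCl2 washes. Nonspecific binding defined with 10 µM unlabelled ligand; Ki calculated.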

A further data set has as its target T2, Adenosine receptor A1 (Homo sapiens, UniProt P30542).
T2 sequence (P30542 whole entry): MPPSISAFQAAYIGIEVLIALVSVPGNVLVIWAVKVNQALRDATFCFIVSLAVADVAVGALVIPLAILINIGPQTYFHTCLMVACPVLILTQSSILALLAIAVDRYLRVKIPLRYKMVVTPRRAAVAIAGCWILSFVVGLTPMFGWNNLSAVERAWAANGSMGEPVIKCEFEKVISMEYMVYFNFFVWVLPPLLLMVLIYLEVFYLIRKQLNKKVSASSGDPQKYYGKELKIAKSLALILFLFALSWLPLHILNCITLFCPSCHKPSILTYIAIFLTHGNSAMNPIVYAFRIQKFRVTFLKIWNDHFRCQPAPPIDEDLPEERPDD
In words: Displacement of [3H]CPX from human recombinant adenosine A1 receptor expressed in CHO cells. Type of data set: cell-based. In short, it runs like this: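 CHO cell membranes stably expressing human A1 receptor; 0.5 nM [3H]CPX competed with test compound in 50 mM Tris/1 mM EDTA plus 1 U/mL adenosine deaminase, 25 °C, 90 min, gentle agitation; filtration and four ice-cold Tris/MgCl2 washes. Nonspecific binding defined with 1 µM CPX; Ki values derived.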

The target of another data set is Adenosine receptor A2a (Homo sapiens, UniProt P29274). Put plainly: Displacement of [3H]ZM-241385 from human recombinant adenosine A2A receptor expressed in HEK293 cells. It is filed as cell-based. In short, it runs like this:
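Membranes from HEK293 cells stably expressing human A2A receptor; 2 nM radioligand competed in 50 mM Tris/1 mM EDTA with 1 U/mL adenosine deaminase for 90 min at 25 °C with agitation; filtration, four ice-cold Tris/MgCl2 washes. Nonspecific binding defined with 1 µM unlabelled ligand; Ki computed.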

For the next data set, the target named is T3, Adenosine receptor A3 (Homo sapiens, UniProt P0DMS8).
T3 sequence (P0DMS8 whole entry): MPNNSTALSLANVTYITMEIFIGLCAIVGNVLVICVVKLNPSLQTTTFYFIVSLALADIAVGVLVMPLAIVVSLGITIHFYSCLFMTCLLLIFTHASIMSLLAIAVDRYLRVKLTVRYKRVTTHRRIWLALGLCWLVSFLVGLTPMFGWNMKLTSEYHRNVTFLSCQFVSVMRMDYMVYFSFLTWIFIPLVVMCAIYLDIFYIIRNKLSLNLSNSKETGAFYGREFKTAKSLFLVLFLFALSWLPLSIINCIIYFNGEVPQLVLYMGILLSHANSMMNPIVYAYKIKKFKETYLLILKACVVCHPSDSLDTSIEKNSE
In words: Displacement of [125I]ABMECA from human recombinant adenosine A3 receptor expressed in CHO cells. Type of data set: cell-based. In short, it runs like this:
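Human A3 receptor stably expressed in CHO cells; membranes incubated with 0.1 nM 125I-AB-MECA and test compound in 50 mM Tris, 1 mM EDTA, 10 mM MgCl2 plus 1 U/mL adenosine deaminase, 25 °C, 90 min; filtration, four ice-cold washes. Nonspecific binding defined with 1 µM IB-MECA; Ki determined.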

The species named for data set [2] is Homo sapiens. In words: Selectivity for human recombinant adenosine A2B receptor over human recombinant adenosine A2A receptor.
The species named for data set [3] is Homo sapiens. Put plainly: Selectivity for human recombinant adenosine A2B receptor over human recombinant adenosine A3 receptor.
Data set [4] can be described thus: Cmax in Sprague-Dawley rat at 2 mg/kg, po. It is filed as ADME, organism-based. The following applies: in vivo. The arrangement: dose 2 mg/kg, route oral.
Data set [5] is described as follows: Plasma concentration in Sprague-Dawley rat at 2 mg/kg, po after 4 hrs. It is filed as ADME, organism-based. On the set-up: dose 2 mg/kg, route oral.
Data set [6] can be described thus: Plasma concentration in Sprague-Dawley rat at 2 mg/kg, po after 6 hrs. The arrangement: dose 2 mg/kg, route oral. It is filed as ADME, organism-based.
A short description of data set [7]: AUC (0 to tlast) in Sprague-Dawley rat at 2 mg/kg, po. Type of data set: ADME, organism-based. The arrangement: dose 2 mg/kg, route oral. The following applies: plasma.
Data set [8] is described as follows: Tmax in Sprague-Dawley rat at 2 mg/kg, po. The following applies: in vivo. Type of data set: ADME, organism-based. On the set-up: dose 2 mg/kg, route oral.

Where only a bound is given, the exact number is not on record here.

Adenosine receptor A2a, sequence (P29274 whole entry): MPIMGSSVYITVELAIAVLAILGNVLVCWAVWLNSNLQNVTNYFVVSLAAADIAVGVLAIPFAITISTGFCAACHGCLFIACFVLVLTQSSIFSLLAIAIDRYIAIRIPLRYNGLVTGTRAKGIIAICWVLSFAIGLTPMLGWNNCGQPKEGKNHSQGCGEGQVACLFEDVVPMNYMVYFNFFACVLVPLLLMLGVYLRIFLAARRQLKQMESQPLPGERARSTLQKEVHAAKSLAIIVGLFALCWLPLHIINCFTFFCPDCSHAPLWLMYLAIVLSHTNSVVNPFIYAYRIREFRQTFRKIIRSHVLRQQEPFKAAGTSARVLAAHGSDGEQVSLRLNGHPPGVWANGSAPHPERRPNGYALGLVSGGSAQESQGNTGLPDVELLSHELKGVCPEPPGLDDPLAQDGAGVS

For the molecule `CCCn1c(=O)c2[nH]c(-c3cnn(Cc4noc(-c5ccc(C(F)(F)F)cc5)n4)c3)nc2n(CC)c1=O`, the Ratio Ki is greater than 250 in the data set filed under Homo sapiens [1], greater than 208 in the data set listed under Homo sapiens [2] and greater than 375 in the data set listed under Homo sapiens [3]. For the same molecule, the Ki on Adenosine receptor A2b is 0.024 µM; on Adenosine receptor A1, greater than 6 µM; on Adenosine receptor A2a, greater than 5 µM; on Adenosine receptor A3, greater than 9 µM. The molecule further registered a Cmax in [4] of 34.6 ng/mL. Further, the concentration at 4 h in data set [5] stood at 7.75 ng/mL. This molecule also had a concentration at 6 h in [6] of 17.3 ng/mL. For the same molecule, the AUC(0-t) in [7] came out at 65.6 ng·h/mL. Moreover, the Tmax in data set [8] is 6 h.

The record behind these values is ChEMBL document CHEMBL1145545, “Discovery of a novel A2B adenosine receptor antagonist as a clinical candidate for chronic inflammatory airway diseases” (J Med Chem, 2008).
